PABP polyA inh = PABP poly(A) RNA binding inhibitors, primary screen, biochemical, fluorescence polarization, uHTS. Polyadenylate-binding protein 1 (Homo sapiens), P11940. inhibition, % at 35 µM. hit rate 1% among 290,000;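 also: calls also rest on retests at 20 µM and on dose response follow-up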
Target sequence (P11940 whole entry, looked up): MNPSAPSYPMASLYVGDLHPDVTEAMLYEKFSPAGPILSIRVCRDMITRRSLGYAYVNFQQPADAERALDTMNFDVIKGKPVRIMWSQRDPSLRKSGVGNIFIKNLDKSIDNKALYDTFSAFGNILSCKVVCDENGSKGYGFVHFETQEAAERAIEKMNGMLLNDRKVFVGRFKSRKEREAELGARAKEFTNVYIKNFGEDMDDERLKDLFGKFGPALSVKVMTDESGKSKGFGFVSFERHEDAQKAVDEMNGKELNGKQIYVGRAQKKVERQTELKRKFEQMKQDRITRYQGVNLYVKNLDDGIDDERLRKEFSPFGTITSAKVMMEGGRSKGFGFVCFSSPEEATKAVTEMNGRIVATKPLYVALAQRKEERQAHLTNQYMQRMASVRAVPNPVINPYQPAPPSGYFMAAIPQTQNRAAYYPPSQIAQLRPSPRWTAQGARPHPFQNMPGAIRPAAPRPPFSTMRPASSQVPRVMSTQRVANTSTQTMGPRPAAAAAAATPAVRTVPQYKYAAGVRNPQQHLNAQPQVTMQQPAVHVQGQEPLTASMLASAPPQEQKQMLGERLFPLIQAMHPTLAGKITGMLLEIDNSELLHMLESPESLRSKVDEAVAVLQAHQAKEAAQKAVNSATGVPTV
HCV NS3 hel inh = inhibitors of HCV NS3 helicase, primary screen, biochemical, Cy5 molecular beacon fluorescence. Hepatitis C virus NS3 helicase. NS3 helicase DNA unwinding. inhibition, % at 10.9 µM. hit rate 0.56% among 290,000;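 active = inhibition above the mean of all tested compounds plus 3 SD, set per campaign, cut at about 35% in these data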;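 also: 0% = DMSO wells and 100% = thioflavine S control wells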
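Test system: hepatitis C virus NS3 helicase domain fragment enzyme. Also added: annealed dual-labelled DNA beacon duplex, ATP-started. Timing: 60 min unwinding reaction at 25 °C after ATP addition. Technique: Cy5 fluorescence. Measure: % inhibition of unwinding.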
eIF4H inh = human eIF4H binding inhibitors, primary screen, translation initiation inhibitor project, biochemical, uHTS, fluorescence polarization; Eukaryotic translation initiation factor 4H (Homo sapiens), Q15056; AID 2012, 2009; inhibition, % at 35 µM; eIF4H fluorescence polarization binding assay; hit rate 0.94% among 290,000;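 also: calls also rest on retests at 20 µM and on dose response follow-up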
ZTA DNA inh = ZTA (EBV) inhibition in EBNA-1 counter-screen. inhibition, % at 11 µM. ZTA-DNA binding, fluorescence polarization. hit rate 0.15% among 320,000. AID 2234; in the data active = inhibition above about 33%
MLLE-PAM2 inh = inhibitors of PABP1 MLLE–PAM2 peptide binding, primary screen, biochemical, fluorescence polarization, FITC-PAM2, GST-MLLE. Polyadenylate-binding protein 1 (Homo sapiens), P11940. inhibition, % at 20 µM. hit rate 0.36% among 360,000. AID 588489, 2011; in the data active = inhibition above about 35%, passing the limit was not always enough;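 also: plate controls were DMSO wells with GST-MLLE for no effect and wells lacking GST-MLLE protein for full effect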
EBNA-1 inh = EBNA-1 DNA-binding inhibitors, primary screen, biochemical, fluorescence polarization | inhibition, % at 14.8 µM | hit rate 0.34% among 300,000; in the data active = inhibition above about 28%
Starred values were filed as active, the others as inactive; ? = inconclusive; . = not tested or not shown; + = active, no number. Compounds with a hit are over-represented: about 2.1% of the library has one in this group of screens. Unless noted, no rule for the calls is given here.

SMILES	PABP polyA inh	HCV NS3 hel inh	eIF4H inh	ZTA DNA inh	MLLE-PAM2 inh	EBNA-1 inh
Nc1nc(-c2ccc(Cl)cc2)nn1C(=O)c1cccs1	50.6*	-8.4	?	1.3	1.9	6.3
S=C1NCCNC(=S)NCCOCCOCCN1	81.1	-20.0	+	-12.2	-47.4	-19.3
O=C(O)C(=O)/C(=C\c1cccc2ccccc12)c1ccc2ccccc2n1	91.3*	2.1	67.0*	2.0	-71.5	14.7
CCOC(=O)c1[nH]c2ccccc2c1NC(=O)NC(C)C	-1.4	5.2	-3.1	1.5	-3.1	2.0
Cc1c(O)cc2c(c1O)C(=O)CC(c1ccc(O)cc1)O2 (stereo not given)	45.0*	8.4	95.2*	8.4	-3.5	-2.1
CCN(CC)C(=O)[C@H]1C[C@H](CC(=O)NCc2cccc(C(F)(F)F)c2)C(=O)N2CCc3c([nH]c4cc(-c5ccco5)ccc34)[C@]12C	.	.	.	.	-11.7	.
COc1cc(C2C(C#N)=C(N)Oc3cc(C)oc(=O)c32)cc2c1OCO2 (stereo not given)	49.5*	13.3	68.9*	4.2	-21.4	0.3
CCOc1ccc(S(=O)(=O)n2cc(-c3ccccc3)c(N)n2)cc1	10.6	-12.2	2.0	19.6	-1.2	7.5
CCCCCCN1CC(=O)N2Cc3[nH]c4ccccc4c3C[C@H]2C1=O	-7.0	5.2	4.8	-10.0	5.5	-0.1
Cc1ccc(OC(=O)COc2ccccc2C)c(-n2nc3ccccc3n2)c1	-3.6	0.4	6.8	2.2	53.4*	9.7
CC(=O)N=C1SC2CS(=O)(=O)CC2N1c1ccc(-c2nc3ccc(C)cc3s2)cc1 (stereo not given)	14.2	2.1	4.5	1.8	.	26.6
CC(=O)NC1=C(Nc2ccc(N(C)C)cc2)C(=O)c2ccccc2C1=O	18.3	24.5	4.8	37.0*	7.4	40.5*
CC1(OC(=O)C2CCCC2)C(=O)C=C2C=C(c3ccsc3)N(CCN3CCOCC3)C=C2C1=O (stereo not given)	41.2*	.	101.0	.	.	.
Cc1cc(OC(C)C(=O)NCCN2CCOCC2)c2c(C)c(C)c(=O)oc2c1 (stereo not given)	-9.3	-4.7	-12.0	2.0	12.7	-5.4
O=C(CN1CCOCC1)Nc1cc([N+](=O)[O-])ccc1Cl	65.7	-0.4	+	-5.1	9.9	-5.0
O=C(/C=C/c1ccc(O)c(O)c1)c1ccc(S(=O)(=O)N2CCCCCC2)cc1	-12.6	25.2	89.6*	10.7	-6.8	3.4
COCCn1c(SCC(=O)NCC2CCCO2)nc2c(c1=O)SCC2 (stereo not given)	-8.5	0.8	12.0	-8.0	126.1*	7.9
COCCNc1c2c(nc3ccccc13)CCC2	15.6	-3.8	-10.8	10.3	2.2	-1.8
O=C1CC(c2ccccc2)CC(=O)C1Sc1ccc(Cl)cc1 (stereo not given)	-2.7	20.6	-1.0	-2.5	42.1*	9.2
O=S(=O)(Nc1c(S(=O)(=O)c2ccccc2)c2nc3ccccc3nc2n1C1CCCCC1)c1ccccc1	0.2	31.2	12.2	-4.3	-0.4	-0.8
c1ccc(CC2CCN(C3=Nc4cccc5cccc3c45)CC2)cc1	82.8	-19.3	91.9*	-1.5	-30.0	-6.3
Cc1ccc(NC(=O)N(C2CCCCC2)C(C)c2cccnc2)cc1C (stereo not given)	1.9	15.8	-4.7	-5.4	21.9	-0.9
CN(C)C(=O)c1ccc(NC(=O)c2cc(-c3ccco3)nc3ccccc23)cc1	40.1*	13.6	76.8*	.	1.6	.
CCNC(=O)CN(c1ccc(Br)c(C)c1)S(C)(=O)=O	9.7	10.5	4.7	-2.7	-8.3	-12.9
CN(C)CCCNc1cc(O)c2ncccc2c1	.	.	.	.	41.2*	.
SMILES	PABP polyA inh	HCV NS3 hel inh	eIF4H inh	ZTA DNA inh	MLLE-PAM2 inh	EBNA-1 inh
Cc1ccc(-n2sc3ccccc3c2=O)cc1	-9.8	2.7	7.9	-10.4	15.7	6.1
CN(C)c1ccc(N=Cc2cccn2C)cc1	-1.0	35.5	-7.5	+	25.0	+
COc1cc(/C=C2\SC(=O)N(c3ccc(Cl)cc3)C2=O)cc([N+](=O)[O-])c1O	20.6	0.4	95.5*	.	-4.2	.
CC1=CC(C)(C)N2C(=O)C(=Nc3ccc(O)cc3)c3cccc1c32	33.5	5.5	53.3	30.5	1.9	-1.2
CC(=O)Oc1ccccc1/C=C/c1ccc2ccccc2[n+]1C	72.8*	-14.4	18.5	2.9	-113.8	-0.8
Clc1ccc2oc(-c3ccccn3)nc2c1	58.1*	-4.4	16.1*	0.0	-24.3	10.9
Cc1ccc2nc3c(c(N)c2c1)CCN3c1ccccc1	46.6	-3.6	51.1*	-7.3	-8.1	-1.1
CC(CCc1ccco1)NC(=O)CCc1nnc2ccc(NCc3ccc(Cl)cc3)nn12 (stereo not given)	.	-3.2	.	3.8	8.4	-8.4
Cn1c(=O)[nH]c(=O)c2c1nc(N1CCCCC1)n2CCCSc1nnnn1-c1ccccc1	50.3*	-14.3	+	1.1	10.6	-7.9
Oc1ccc(C[C@H]2CNC(=S)N2CC2CCCN2C[C@H](Cc2ccc(O)cc2)N2C[C@H](Cc3ccccc3)N(CC3CCCCCC3)C2=S)cc1 (stereo not given in full)	.	.	.	.	23.7	.
COC(=O)c1cccc(NC(=O)COc2cccc([N+](=O)[O-])c2)c1	-4.8	0.9	4.8	9.2	12.1	-6.7
COc1cc(OC)cc(C(=O)NC(C(=O)NNC(=O)c2cc(Cl)ccc2OC)C(C)C)c1 (stereo not given)	.	.	.	-28.8	5.9	.
Oc1c(C2=NCCNC(C(F)(F)F)=C2)ccc2ccccc12	-5.4	-5.4	1.1	.	-20.3	.
N#Cc1ccc(Nc2nc(-c3ccccc3)cs2)cc1	.	.	.	.	13.1	.
CC(C)=C(NC(=O)c1ccccc1Br)C(=O)NCCc1nc2ccccc2[nH]1	+	3.0	112.0*	-14.7	-14.1	0.0
Cc1cc(NS(=O)(=O)c2ccc(NC(=S)NC(=O)c3ccc(F)cc3)cc2)no1	12.0	15.2	1.6	-9.9	39.8*	1.6
Cc1ccc(S(=O)(=O)N2CCN(c3nc(C(C)C)c4c(c3C#N)CC(C)(C)OC4)CC2)cc1	-7.4	-5.7	-2.5	69.9*	-11.6	88.3*
NC(=O)c1c(NC(=O)CSc2nnc(-c3ccco3)n2-c2ccccc2)sc2c1CCC2	85.8*	10.7	86.7*	16.9	-8.6	14.1
O=C(CSc1nnc(-c2ccc(O)cc2)o1)Nc1cccc(O)c1	7.2	1.1	-1.2	-0.5	3.2	-13.9
Cc1ccc(NC(=O)CN2C(=O)S/C(=C\c3cc(C)n(C)c3C)C2=O)cc1	-0.8	11.1	8.0	4.4	9.4	-0.7
O=C(NCc1ccc(F)cc1)C(=O)NCC1OCCN1S(=O)(=O)c1ccc2c(c1)OCCO2 (stereo not given)	2.8	-3.6	2.8	14.0	-15.2	-6.9
CCCn1c(SCC(=O)NC(=O)NCc2ccccc2)n[nH]c1=O	.	.	.	.	-19.2	.
O=C(N/N=C\c1cccnc1)c1ccc(Cl)cc1Cl	7.3	-11.1	8.5	-14.3	5.4	-2.6
c1cncc(-c2nc3ccccc3o2)c1	18.6*	5.3	51.6	0.1	5.8	5.0
CCOc1ccc(NC(=O)CCN2C(=S)NC(C)(C)CC2C)cc1 (stereo not given)	75.1*	7.4	5.7*	-18.9	-49.3	-12.4
